Bioassay records deposited in PubChem by The Scripps Research Institute Molecular Screening Center.
This is a sample that favours compounds with a hit; in the whole collection about 2.7% have one here.
IMP-1 inh-1: inhibitors of Pseudomonas aeruginosa IMP-1 metallo-beta-lactamase. purified IMP-1, nitrocefin hydrolysis, epi-absorbance fluorescence. inhibition, % at 5.6 µM. 290,000 tested, 0.45% active. AID 1556;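 active = inhibition above the mean plus 3 SD of all compounds in the same screening run, cut at about 4.5% in these data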;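 also: 0% = IMP-1 with DMSO and 100% = DMSO wells lacking enzyme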
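Material – recombinant IMP-1 enzyme, purified · Amount – IMP-1 0.2 nM before substrate addition · Medium – HEPES buffer pH 7.1 with ZnSO4 and Brij 35 · Timing – 25 °C, 15 min preincubation, 25 min reaction · Measured by – plate fluorescence quenching by hydrolysis product, ex 480/em 530 nm · Read-out – percent enzyme inhibition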
Fh CTSL1 inh: cathepsin L1 inhibition, PFM18AAP counter-screen; recombinant F. hepatica cathepsin L1, Z-Leu-Arg-MCA fluorescence; 300,000 tested, 0.49% active; inhibition, % at 5.96 µM; AID 1906;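 active = inhibition above the mean of all tested compounds plus 3 SD, set per screening campaign, cut at about 17% in these data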;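 also: 0% = plate median of test compound wells and 100% = 1 µM Z-Phe-Ala-diazomethylketone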
VIM-2 inh: inhibitors of Pseudomonas aeruginosa VIM-2 metallo-beta-lactamase. purified VIM-2, nitrocefin hydrolysis, epi-absorbance fluorescence. inhibition, % at 5.6 µM. 290,000 tested, 0.89% active. AID 1527;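 active = inhibition above the mean of all tested compounds plus 3 SD, cutoff set per screening run, cut at about 7.5% in these data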;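 also: red hydrolysis product quenches plate fluorescence so inhibitors raise well fluorescence; 0% = enzyme with DMSO and 100% = DMSO without enzyme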
PfM18AAP inh: blocks P. falciparum M18 aspartyl aminopeptidase; recombinant PfM18AAP, H-Glu-NHMec fluorogenic cleavage; inhibition, % at 7.35 µM; 290,000 tested, 1.2% active;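 active = inhibition above the campaign mean inhibition over all tested compounds plus 3 SD, cut at about 28% in these data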;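 also: 0% = plate median of test compound wells and 100% = 2 mM ZnCl2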
IMP-1 inh-2: blocks IMP-1 metallo-beta-lactamase in VIM-2 selectivity screen; purified IMP-1, nitrocefin hydrolysis, epi-absorbance fluorescence; shares compounds with VIM-2 inh; 1,300 tested, under 10 active; inhibition, % at 5.6 µM; call rule not given here;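 also: 0% = enzyme with vehicle and 100% = vehicle without enzyme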
VIM-2 FRET inh: VIM-2 FRET inhibition, artifact counter-screen; inhibition, % at 5.6 µM; 1,300 tested, 23% active; shares compounds with VIM-2 inh; AID 1857; purified VIM-2, CCF2 FRET substrate hydrolysis;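 active = inhibition above the mean of all tested compounds plus 3 SD, cut at about 19% in these data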;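 also: 0% = VIM-2 plus DMSO and 100% = no enzyme wells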
TEM-1 counter: TEM-1 inhibition, counter-screen for VIM-2 inhibitors; shares compounds with VIM-2 inh; Purified TEM-1, nitrocefin hydrolysis, epi-absorbance fluorescence; inhibition, % at 5.6 µM; 1,300 tested, 3% active;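 active = inhibition above that campaign's mean inhibition plus 3 SD, cut at about 0.46% in these data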;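 also: 0% = TEM-1 with DMSO and 100% = TEM-1 with 100 µM potassium clavulanate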
Target sequence (P62593 whole entry, looked up): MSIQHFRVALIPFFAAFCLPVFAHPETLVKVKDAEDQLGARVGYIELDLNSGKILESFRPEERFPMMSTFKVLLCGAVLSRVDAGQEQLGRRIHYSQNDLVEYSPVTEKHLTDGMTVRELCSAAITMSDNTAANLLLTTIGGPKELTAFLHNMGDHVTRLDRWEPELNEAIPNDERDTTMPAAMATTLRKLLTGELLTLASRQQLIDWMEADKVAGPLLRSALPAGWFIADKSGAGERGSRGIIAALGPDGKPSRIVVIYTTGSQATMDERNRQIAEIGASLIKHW
VIM-2 inh conf: confirmation of P. aeruginosa VIM-2 metallo-beta-lactamase inhibitors; inhibition, % at 5.6 µM; purified VIM-2, nitrocefin hydrolysis, epi-absorbance; shares compounds with VIM-2 inh; 1,300 tested, 96% active;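 active = inhibition of the VIM-2 beta-lactamase enzyme above about 11% from the earlier first-round screen, limit read from the data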;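 also: 0% = VIM-2 with DMSO and 100% = buffer wells without enzyme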
An asterisk follows results filed as active; / = no result given.

SMILES	IMP-1 inh-1	Fh CTSL1 inh	VIM-2 inh	PfM18AAP inh	IMP-1 inh-2	VIM-2 FRET inh	TEM-1 counter	VIM-2 inh conf
Cc1c(OCC(=O)NCc2cccnc2)ccc2c3c(c(=O)oc12)CCC3	0	2	27*	-9	-4	-1	-11	31*
COc1cc2oc3ccccc3c(=O)c2cc1OC	-2	7	14*	6	-3	0	-4	18*
CN1CCN(c2ccc(NC(=S)NC(=O)c3cccc4ccccc34)cc2)CC1	1	-3	20*	-7	-2	-8	-6	29*
COc1ccc(NC(=O)COc2coc(CN3c4ccccc4CC3C)cc2=O)cc1 (configuration not stated)	/	-4	/	/	/	/	/	/
Cc1ccccc1OCCSc1nc2ncnc(N)c2[nH]1	-3	2	-2	-13	/	/	/	/
Cc1cccc(NC(=O)COc2ccc(-c3nn(C)c(=O)c4ccccc34)cc2)c1	-2	1	16*	-3	-3	0	-7	18*
Cc1nc(S/C(=C\c2ccc(-c3ccc(C(=O)O)c(Cl)c3)o2)C(=O)O)n[nH]1	-5	/	16*	25	-6	17*	-7	17*
Cc1cc(=O)oc2c3c(cc(OCC(=O)NCCCn4ccnc4)c12)OC(C)(C)CC3	1	1	15*	2	-2	-7	-1	22*
Cc1sc2ncnc(NCCc3ccc(S(N)(=O)=O)cc3)c2c1C	-6	4	19*	-4	-3	-5	-7	16*
COC(=O)c1ccc(-c2ccco2)n1Cc1ccccc1Cl	-3	-2	-6	5	/	/	/	/
CC(C)CC(=O)N=C1SC2CS(=O)(=O)CC2N1Cc1ccccc1Cl (configuration not stated)	-2	1	-4	-9	/	/	/	/
COc1ccc(/C=C2\CCC/C(=C\C=N\N(C)C)C2=O)cc1	-1	2	-1	13	/	/	/	/
CC(C)[C@H](NC(=O)[C@H](Cc1ccccc1)n1c(=O)[nH]c2ccccc2c1=O)C(=O)N1CCC[C@@H]1C(=O)O	-2	-5	-1	2	/	/	/	/
c1csc(Cc2nn3c(-c4n[nH]c5c4CCC5)nnc3s2)c1	0	0	13*	3	-2	5	-7	22*
COc1ccc(-c2cc(C(F)(F)F)c3c(N)c(C(=O)NCCSC)sc3n2)cc1	-1	7	3	4	/	/	/	/
COc1cccc(N(CC(=O)NC2CCCCC2)C(=O)CCC(=O)Nc2nccs2)c1	-3	-2	-2	-2	/	/	/	/
Cc1cc(C(=O)O)ccc1-n1c(C)cc(/C=C(/C#N)C(=O)Nc2ccccc2)c1C	-2	0	-1	1	/	/	/	/
CC(C)Cn1c(-c2ccco2)nc2c(c(=O)c3ccccc3n2C)c1=O	-2	4	13*	7	-3	-3	-5	32*
CCN1CCN(c2ncc(C(=O)Nc3ccccc3C(=O)OC)c3ccccc23)CC1	-2	6	18*	-6	-4	3	-6	30*
Cc1cccc(/C=C2/Sc3ccc(C(=O)NCCCN4CCOCC4)cc3NC2=O)c1	-3	1	18*	11	-2	23*	-7	12*
Cc1nc(NC(=O)c2ccccc2)sc1C1(C)CC(c2ccc(OC(F)(F)F)cc2)=NO1 (configuration not stated)	/	1	/	/	/	/	/	/
CCOC(=O)c1cnc2c(Cl)cccc2c1NCCCN1CCOCC1	-3	0	20*	0	-3	-1	-5	28*
O=C(COC(=O)Cc1ccc(Br)cc1)NCc1ccc(F)cc1	-1	-7	0	-2	/	/	/	/
O=c1[nH]nc(-c2ccc(NCCO)c([N+](=O)[O-])c2)c2ccccc12	-3	-6	25*	8	-3	2	-7	38*
COc1ccccc1CN1[C@@H](CC(C)=O)c2cc(C(F)(F)F)ccc2S1(=O)=O	/	-1	/	/	/	/	/	/
SMILES	IMP-1 inh-1	Fh CTSL1 inh	VIM-2 inh	PfM18AAP inh	IMP-1 inh-2	VIM-2 FRET inh	TEM-1 counter	VIM-2 inh conf
Cc1c(NC(=S)N/C(=N/S(=O)(=O)c2ccc(Cl)cc2)c2ccccc2)c(=O)n(-c2ccccc2)n1C	-4	-2	-1	2	/	/	/	/
c1ccc(CN2CCC3(CC2)Nc2ccccc2CO3)cc1	-3	-1	-1	10	/	/	/	/
C/C(CCC1CC(C)OC1=O)=N\NC(N)=S (configuration not stated)	-2	7	-3	12	/	/	/	/
CCOc1ccc(OCC)c(NC(=O)c2nnn(CC(=O)Nc3cc(C)cc(C)c3)c2N)c1	-1	2	-3	-1	/	/	/	/
CCOC(=O)c1cc2c(nc1C)-c1cc(Cl)cc(Cl)c1OC2O (configuration not stated)	-4	5	0	2	/	/	/	/
Cc1c(OCC(=O)NCc2ccncc2)ccc2c3c(c(=O)oc12)CCC3	-6	0	50*	6	-2	-5	-13	57*
Cc1ccccc1-n1c(-c2ccco2)n[nH]c1=S	-2	2	14*	30*	-2	45*	-3	31*
CCOC(=O)N1CCN(C(=O)c2cc3c(=O)n4cccc(C)c4nc3s2)CC1	-2	-2	16*	4	-3	-1	-5	24*
Cn1c(N)c(C(=O)c2cc(-c3ccccn3)nc3ccccc23)c(=O)[nH]c1=O	-15	/	38*	-3	-6	-14	-7	42*
CC(C)Oc1ccc(CCC(=O)N/N=C/c2ccc3c(c2)OCO3)cc1	0	5	-4	9	/	/	/	/
O=C(CN1CCOCC1)NCc1cc([N+](=O)[O-])ccc1O	0	-3	1	-6	/	/	/	/
COc1ccccc1CNC(=O)CCCC(=O)n1nc(C)c2ccccc21	0	-2	-5	4	/	/	/	/
COc1ccc(C(=O)Nc2ccc(N3CCN(C)CC3)cc2)cc1OC	-5	1	24*	5	-3	3	-6	39*
Cc1nc2ccccc2c2oc(C(=O)NCCCN3CC(C)CC(C)C3)cc12 (configuration not stated)	-2	0	15*	-2	-2	1	-6	24*
S=c1[nH]nc(-c2ccc3ncccc3c2)n1-c1ccc2c(c1)OCCO2	-1	-1	27*	27	-2	52*	-6	33*
CN(C)S(=O)(=O)c1cccc(NC(=S)N/N=C/C(c2ccccc2)c2ccccc2)c1	-6	-4	21*	32*	-3	35*	-8	23*
O=C(NCc1cccnc1)c1cccc(OC2CCN(Cc3ccc(CO)o3)CC2)c1	1	-1	3	-6	/	/	/	/
CC(=O)Nc1ccc2c(CN3C(=O)NC(C)(c4ccc(C)cc4)C3=O)cc(=O)oc2c1 (configuration not stated)	-2	-3	-1	-10	/	/	/	/
O=C(c1ccc(-c2ccccc2)cc1)c1ccc([N+](=O)[O-])cc1	-2	1	-2	5	/	/	/	/
COc1cc(/C=C2\CCCc3c2nc2ccccc2c3C(=O)O)cc(Br)c1O	-2	2	2	13	/	/	/	/
CC(C)(C)NC(=O)CN(CCN1CCOCC1)C(=O)CNS(=O)(=O)c1ccccc1	-3	2	-3	0	/	/	/	/
Cc1cc(=O)[nH]c(NCc2ccc(Cl)cc2)n1	-2	9	-1	-3	/	/	/	/
